Data set [1] in a line: Cytotoxicity against HEK293 cells assessed as cell viability at 50 uM after 24 hrs by Alamar Blue assay relative to control. It is filed as cell-based. Particulars: human, read-out: Activity. The method, boiled down: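 AlamarBlue added after 24 h, incubated a further 21 h; resorufin fluorescence ex 560/em 590 nm. Triplicates; viability relative to untreated cells; daunorubicin positive control.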
A general note: Alamar Blue is a resazurin reagent that responds to reducing activity.

For data set [2], the system named is Schistosoma mansoni. Briefly: Antiparasitic activity against schistosomula stage of Schistosoma mansoni assessed as parasite viability at 10 uM after 48 hrs by Alamar Blue assay relative to control. It is filed as functional. The method in brief:
(§1)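 Mechanically transformed S. mansoni schistosomula, 100 per well, in Medium 199 with 10% FCS, penicillin, streptomycin and rifampicin, held 3 h at 37°C/5% CO2 before use. […] Resazurin added at 48 h; fluorescence (ex 530/em 590 nm) read 24 h later, corrected for drug-medium background. Ethanol-killed larvae as dead control. Triplicate wells, two biological replicates.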

For data set [3], the target named is T1, Histone deacetylase 1 (Homo sapiens, UniProt Q13547). Briefly: Inhibition of recombinant human HDAC1 using Cbz-(Ac)Lys-AMC as substrate preincubated for 90 mins followed by trypsin addition measured after 20 mins by fluorescence assay. Particulars: read-out: IC50.
T1 sequence (Q13547 whole entry): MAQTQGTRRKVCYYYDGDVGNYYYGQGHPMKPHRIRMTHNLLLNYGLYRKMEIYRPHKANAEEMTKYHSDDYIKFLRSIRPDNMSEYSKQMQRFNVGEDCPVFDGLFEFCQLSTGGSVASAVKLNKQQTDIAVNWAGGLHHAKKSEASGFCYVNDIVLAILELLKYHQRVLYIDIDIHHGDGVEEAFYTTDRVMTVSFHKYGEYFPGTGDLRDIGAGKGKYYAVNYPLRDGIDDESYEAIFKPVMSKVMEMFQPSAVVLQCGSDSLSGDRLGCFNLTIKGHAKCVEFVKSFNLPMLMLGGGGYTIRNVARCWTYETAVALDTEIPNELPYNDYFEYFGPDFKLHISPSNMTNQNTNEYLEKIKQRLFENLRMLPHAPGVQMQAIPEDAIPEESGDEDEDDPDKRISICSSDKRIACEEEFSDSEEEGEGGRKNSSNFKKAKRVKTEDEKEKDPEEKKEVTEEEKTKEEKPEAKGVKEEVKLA
For data set [4], the target named is T2, Protein deacetylase HDAC6 (Homo sapiens, UniProt Q9UBN7).
T2 sequence (Q9UBN7 whole entry): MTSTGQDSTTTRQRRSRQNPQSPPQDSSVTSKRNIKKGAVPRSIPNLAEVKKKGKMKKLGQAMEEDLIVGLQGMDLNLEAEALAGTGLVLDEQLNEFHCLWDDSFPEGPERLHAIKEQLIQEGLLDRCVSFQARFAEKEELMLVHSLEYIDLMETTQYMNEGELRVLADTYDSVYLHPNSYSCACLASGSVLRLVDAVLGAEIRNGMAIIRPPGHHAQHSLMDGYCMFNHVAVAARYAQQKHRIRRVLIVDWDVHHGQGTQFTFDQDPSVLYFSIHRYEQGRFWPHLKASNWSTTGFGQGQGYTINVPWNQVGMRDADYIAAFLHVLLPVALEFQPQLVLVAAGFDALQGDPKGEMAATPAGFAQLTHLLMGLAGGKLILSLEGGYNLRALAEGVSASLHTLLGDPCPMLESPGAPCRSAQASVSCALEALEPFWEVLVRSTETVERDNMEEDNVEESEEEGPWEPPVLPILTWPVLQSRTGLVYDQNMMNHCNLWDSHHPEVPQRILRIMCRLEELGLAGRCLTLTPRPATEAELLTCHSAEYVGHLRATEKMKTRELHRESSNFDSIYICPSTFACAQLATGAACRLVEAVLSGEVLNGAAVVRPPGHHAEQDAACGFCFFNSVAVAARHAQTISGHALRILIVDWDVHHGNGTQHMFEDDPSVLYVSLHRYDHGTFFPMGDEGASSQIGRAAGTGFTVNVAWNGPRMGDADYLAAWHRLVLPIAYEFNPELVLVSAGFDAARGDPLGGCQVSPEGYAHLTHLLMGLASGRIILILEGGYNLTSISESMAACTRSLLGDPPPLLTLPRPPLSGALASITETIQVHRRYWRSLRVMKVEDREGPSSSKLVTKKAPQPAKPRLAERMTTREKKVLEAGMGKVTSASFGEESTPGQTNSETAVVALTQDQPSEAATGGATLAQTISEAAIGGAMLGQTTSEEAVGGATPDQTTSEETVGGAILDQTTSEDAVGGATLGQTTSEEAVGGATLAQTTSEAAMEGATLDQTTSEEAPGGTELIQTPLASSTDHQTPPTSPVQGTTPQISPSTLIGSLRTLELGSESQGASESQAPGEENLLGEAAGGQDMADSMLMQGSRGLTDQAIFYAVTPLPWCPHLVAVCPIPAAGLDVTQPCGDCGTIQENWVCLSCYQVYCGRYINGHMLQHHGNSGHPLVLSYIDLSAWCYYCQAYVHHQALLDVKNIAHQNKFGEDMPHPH
Briefly: Inhibition of recombinant human HDAC6 using Cbz-(Ac)Lys-AMC as substrate preincubated for 90 mins followed by trypsin addition measured after 20 mins by fluorescence assay. Particulars: read-out: IC50.

In data set [5] the test system is Schistosoma mansoni. Put plainly: Antiparasitic activity against schistosomula stage of Schistosoma mansoni assessed as parasite viability after 48 hrs by Alamar Blue assay. Format: functional, organism-based. The method in brief:
as §1

For data set [6], the target named is T3, Histone deacetylase 8 (Homo sapiens, UniProt Q9BY41).
T3 sequence (Q9BY41 whole entry): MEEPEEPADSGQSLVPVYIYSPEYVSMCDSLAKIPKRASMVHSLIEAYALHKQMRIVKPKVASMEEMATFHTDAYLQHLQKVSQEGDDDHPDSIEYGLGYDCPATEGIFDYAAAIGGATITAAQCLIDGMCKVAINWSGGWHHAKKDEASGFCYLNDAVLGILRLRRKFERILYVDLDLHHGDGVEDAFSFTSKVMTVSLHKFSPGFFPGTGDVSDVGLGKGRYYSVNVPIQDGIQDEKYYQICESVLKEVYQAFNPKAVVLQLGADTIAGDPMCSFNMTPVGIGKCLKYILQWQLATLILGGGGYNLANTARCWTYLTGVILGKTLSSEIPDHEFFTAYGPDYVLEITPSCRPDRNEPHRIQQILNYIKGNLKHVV
Briefly: Inhibition of recombinant human HDAC8 using Fluor de Lys as substrate preincubated for 90 mins followed by BML-KI176 addition measured after 45 mins by fluorescence assay. Conditions: read-out: IC50.

Data set [7] has as its system Schistosoma mansoni. Put plainly: Antiparasitic activity against schistosomula stage of Schistosoma mansoni assessed as parasite viability at 20 uM after 48 hrs by Alamar Blue assay relative to control. Format: functional. The method in brief:
as §1

In data set [8] the target is T4, Histone deacetylase 8 (Schistosoma mansoni, UniProt A5H660).
T4 sequence (A5H660 whole entry): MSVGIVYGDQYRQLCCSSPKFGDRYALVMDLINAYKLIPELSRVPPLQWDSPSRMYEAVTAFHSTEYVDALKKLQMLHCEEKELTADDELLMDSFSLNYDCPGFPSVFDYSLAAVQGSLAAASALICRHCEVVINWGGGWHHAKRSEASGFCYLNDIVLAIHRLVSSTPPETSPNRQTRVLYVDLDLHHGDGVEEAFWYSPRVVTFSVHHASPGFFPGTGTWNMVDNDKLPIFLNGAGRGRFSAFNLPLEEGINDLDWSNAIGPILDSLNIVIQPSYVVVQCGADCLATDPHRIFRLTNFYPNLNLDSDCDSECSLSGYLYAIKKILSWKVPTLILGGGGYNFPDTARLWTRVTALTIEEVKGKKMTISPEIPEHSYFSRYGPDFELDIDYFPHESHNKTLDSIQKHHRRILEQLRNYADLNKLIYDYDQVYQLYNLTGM
Put plainly: Inhibition of recombinant Schistosoma mansoni HDAC8 expressed in Escherichia coli using Fluor de Lys as substrate preincubated for 90 mins followed by BML-KI176 addition measured after 45 mins by fluorescence assay. Conditions: read-out: IC50. The method, boiled down: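 smHDAC8 produced in E. coli. Fluor de Lys kit: compound, Fluor de Lys-HDAC8 substrate (50 µM) and enzyme incubated 90 min at 37°C, then Developer II for 45 min at 30°C. Reaction stopped with trichostatin A (2 µM). Fluorescence read at ex 390/em 460 nm. IC50 given as mean ± S.E.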

The target in data set [9] is T1, Histone deacetylase 1. Put plainly: Inhibition of recombinant human HDAC1 using Cbz-(Ac)Lys-AMC as substrate at 10 uM preincubated for 90 mins followed by trypsin addition measured after 20 mins by fluorescence assay relative to control.

One may read the IC50 as the concentration that gives 50% inhibition. As to `CCOc1ccc(C(=O)NO)cc1NC(=O)c1ccc(-c2ccccc2)cc1`, the viability at 24 h, 50 µM in data set [1] was 80.3%. For the same molecule, the Activity in [2] was 77.9%; in [5], “Dose-dependent effect”; in data set [7], 35.8%. Besides, the IC50 in data set [3] was determined as 2080 nM; in [4] it was 600 nM; in data set [6], 149 nM; in data set [8], 92 nM.
The inhibition is how much of the control response was suppressed. For `Cc1ccc(C(=O)NO)cc1NC1CCCCC1`, the viability at 24 h, 50 µM in data set [1] was 70.2%. In data set [2], the Activity worked out at 84.3%. Further, the 50% inhibitory concentration (IC50) in data set [6] amounted to 104 nM; in data set [8], 600 nM. For the same molecule, the inhibition in [9] is 49.5%.
For the molecule `COc1ccc(C(=O)NO)cc1NC(=O)c1ccc(Cl)cc1Cl`, in [1], the viability at 24 h, 50 µM was 95.1%. In addition, the Activity is given as 77.8% in data set [2] and 50.7% in [7]. Besides, the half-maximal inhibitory concentration (IC50) in data set [3] stood at 13000 nM; in data set [4], 2300 nM; in [6] it was 548 nM; in [8] it was 122 nM.
Consider `O=C(NO)c1cccc(NCc2ccccc2)c1`, for which the values for the half-maximal inhibitory concentration (IC50) in [6] and in data set [8] were 143 nM and 1080 nM, respectively. In addition, the inhibition in [9] is 41.4%.
Regarding `COc1ccc(C(=O)NO)cc1NC(=O)c1ccccc1`, the viability at 24 h, 50 µM in data set [1] amounted to 67.3%. In addition, the Activity in data set [2] is 77.4%; in data set [7] it was 74.8%. In addition, the IC50 in [3] is 2300 nM; in [4], 2500 nM; in [6], 88.3 nM; in data set [8], 190 nM.
In the case of `O=C(NO)c1ccc(F)c(NC(=O)c2ccccc2)c1`, the viability at 24 h, 50 µM in [1] came out at 81.8%. Moreover, the Activity came to 82% in data set [2] and 78.6% in data set [7]. Further, the half-inhibitory concentration (IC50) in data set [3] was 22300 nM; in [4], 500 nM; in data set [6], 318 nM; in data set [8], 178 nM.
As to `COc1ccc(C(=O)NO)cc1S(=O)(=O)Nc1ccc(C)cc1`, the viability at 24 h, 50 µM in data set [1] is 80.2%. The Activity is listed as 77.7% in data set [2] and 73.8% in data set [7]. In addition, the IC50 in [3] is 20000 nM; in [4], 2400 nM; in data set [6], 19.8 nM; in data set [8], 485 nM.
Regarding `O=C(NO)c1ccc(Br)c(NC(=O)c2ccccc2)c1`, the viability at 24 h, 50 µM in data set [1] came out at 64.3%. The Activity in [2] is given as 70.8%; in data set [7], 63.1%. For the same molecule, the IC50 in data set [3] is 7400 nM; in [4] it was 150 nM; in data set [6], 191 nM; in data set [8], 150 nM.

Values taken from ChEMBL document CHEMBL3797085, “Structure-Based Design and Synthesis of Novel Inhibitors Targeting HDAC8 from Schistosoma mansoni for the Treatment of Schistosomiasis” (J Med Chem, 2016).
